Source: PubChem BioAssay
Pf gamet viab: P. falciparum stage V gametocyte viability inhibition. P. falciparum stage V gametocytes, ATP luminescence, 24 h. inhibition, % at 10.9 µM. actives 0.065% (n = 150,000). AID 743093;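 active = inhibition above the mean plus 3 SD of compounds within the control limits, set per campaign, cut at about 38% in these data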
Hep lipid drop: modulators of hepatic lipid droplet formation; AML12 mouse hepatocytes, oleate lipid droplets, BODIPY imaging; inhibition, % at 6.5 µM; actives 0.4% (n = 240,000);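 active = lipid droplet intensity inhibited by at least 50%, with more than 500 cells counted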
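Assay system: AML12 hepatocytes (mouse); Probe or stimulus: oleic acid at 100 µM to induce lipid droplet formation; Dosing: compound at 6.5 µM only; Schedule: compound with oleate, overnight; Detection: fluorescence imaging, 20x objective, two fields per well; Measure: % inhibition of lipid droplet signal.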
L929 necroptosis: L929 zVAD cell death inhibition | L929 zVAD necroptosis rescue, ATP luminescence, 24 h; with zVAD 60 µM | viability rescue, % at 10 µM | actives 0.38% (n = 220,000) | AID 1377;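 active = activation, scaled between plate controls, above about 75%, limit read from the data; inactive = activation under that limit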
Arbovirus anti: blocks arbovirus infection | inhibition, % at 10 µM | arbovirus infection cell-based antiviral screen | actives 0.37% (n = 200,000); in the data active = inhibition above about 30%
TNF death inh: inhibitors of TNF-alpha induced necroptosis in Jurkat FADD-/- cells; Jurkat FADD-/- TNF necroptosis rescue, ATP luminescence, 24 h; 0 = TNF only, 100 = no-TNF cells; activation (protection from cell death), % at 10 µM; actives 0.068% (n = 220,000); AID 463075;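 active = activation, meaning protection from cell death, of at least 50% relative to plate controls; inactive = activation below 50%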;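 also: necroptosis triggered by 40 ng/mL TNF-alpha added together with compound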
zVAD necrop conf: confirmed blocker of zVAD induced death in L929 cells; shares compounds with L929 necroptosis; L929 zVAD-induced necroptosis rescue, ATP luminescence, 24 h; activation (protection from necroptosis), % at 10 µM; actives 16% (n = 760); AID 463117;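 active = mean protection from necroptosis of at least 50% over duplicate tests; inactive = mean protection below 50%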
Numbers stand for hits; . = inactive; / = no result shown. Sampled rows, rich in hits. Any-hit rate of the full collection: about 0.91%.

SMILES	Pf gamet viab	Hep lipid drop	L929 necroptosis	Arbovirus anti	TNF death inh	zVAD necrop conf
O=C(Cc1ccsc1)NCc1ccccc1F	/	.	/	/	/	/
Cc1cccc2[nH]c(-c3ccc(NC(=O)c4ccco4)cc3)nc12	.	/	83.6	.	.	.
Cn1nc(C(C)(C)C)cc1NC(=O)Nc1cc(Cl)cc(Cl)c1	.	.	94.0	/	.	92.6
Cc1csc(NC(=O)C2COc3ccccc3O2)n1 (configuration not stated)	.	.	.	.	.	/
CS(=O)(=O)c1nc(S(=O)(=O)c2ccc(Cl)cc2)c(N2CCC(O)CC2)s1	/	.	/	/	/	/
O=S(=O)(CC(CN1CCCCC1)N1CCCCC1)c1ccc2ccccc2c1 (configuration not stated)	.	.	76	.	.	.
O=C(Nc1ccc(Cl)cc1)c1cc(Br)ccc1OCC(=O)N1CCOCC1	/	.	/	/	/	/
C=CCOc1ccc(/C=C/C(C)=N\O)cc1	.	/	79	.	.	.
O=C(CCn1c(=O)oc2ccc(Cl)cc21)NCCCN1CCOCC1	/	.	/	/	/	/
COC(=O)[C@H](Cc1c[nH]c2ccccc12)NC(=O)Cc1c[nH]c2ccccc12	/	.	/	/	/	/
O=C(CSc1nnc(-c2ccncc2)o1)N1CCCCCC1	.	.	76.0	.	.	.
Cc1ccc(/C=N/NC(=O)c2c(C)nc3ccc(Cl)cn23)cc1	.	/	/	/	/	/
O=C(CCC(=O)N1CCN(C(=O)c2ccco2)CC1)c1ccc(F)cc1	.	.	76	.	.	.
CCCNC(=O)c1c(N)n(-c2cccc(OC)c2)c2nc3ccccc3nc12	.	/	77.4	.	.	.
CN1CCN(c2ccccc2NC(=O)c2ccc(-c3ccccc3[N+](=O)[O-])o2)CC1	/	.	/	/	/	/
COc1ccc(/C=N/Nc2nc3ccccc3s2)cc1O	.	.	78.7	.	59.0	75.8
CC(=O)Nc1nc2ccc(Br)cc2s1	.	/	80.1	.	.	.
CCOC(=O)c1c(C)[nH]c(C)c1S(=O)(=O)N(C)CC(=O)Nc1cccc(C)n1	/	.	/	/	/	/
c1ccc(-n2cnc3cc(NCc4ccccn4)ccc32)cc1	.	.	76	.	.	63
CC(Sc1ccccc1)C(=O)N1CCN(S(=O)(=O)c2ccccc2C(F)(F)F)CC1 (configuration not stated)	/	.	/	/	/	/
COc1ccc(/C=N/Nc2nc3ccccc3[nH]2)cc1OC	.	.	78.9	.	.	.
Cc1ccc2nc(-c3cccs3)oc(=O)c2c1	.	.	.	.	.	/
Cc1ccc(C)c(N(C(=O)c2snc(C(N)=O)c2N)C(C(=O)NCC2CCCO2)c2ccc(C)o2)c1 (configuration not stated)	/	.	/	/	/	/
CCc1nnc(NC(=O)CCC(=O)NC2CC2)s1	/	.	/	/	/	/
Cc1ccc2nc(SCC(=O)N3CCN(C(=O)c4ccco4)CC3)[nH]c2c1	.	.	.	.	.	/
SMILES	Pf gamet viab	Hep lipid drop	L929 necroptosis	Arbovirus anti	TNF death inh	zVAD necrop conf
COc1ccc(NC(=O)c2onc(C)c2Cl)cc1	.	.	.	/	.	/
CN(C)C1=NC[C@H](Cc2ccccc2)N1CC1CCC(C(C)(C)C)CC1 (some centres not stated)	/	.	/	/	/	/
O=C(CSc1nncn1-c1cccnc1)N(c1ccccc1)c1ccccc1	/	.	.	.	.	/
O=C(Nc1ccccc1)c1sc(N2CCOCC2)nc1-c1ccccc1	.	.	.	.	.	/
CC(C)C(=O)Nc1nc2ccc(S(C)(=O)=O)cc2s1	.	.	84.0	.	.	.
CC(NC(=O)C(=O)NCCN1CCN(C(=O)c2ccccc2Br)CC1)c1ccccc1 (configuration not stated)	/	.	/	/	/	/
COc1ccc(C(=O)Nc2nccs2)cc1OC	.	.	80	.	.	.
Cc1ccc(S(=O)(=O)N2CCOC2CNC(=O)C(=O)NCCN(C)C)cc1 (configuration not stated)	/	.	/	/	/	/
CCn1nccc1C(=O)Nc1nccs1	/	.	85	.	.	.
C(=N\Nc1nc2ccccc2[nH]1)/c1ccc2c(c1)OCCO2	.	.	81.7	/	.	.
Cc1nc(Nc2ccccc2)sc1C(=O)c1ccc(F)cc1	/	.	/	/	/	/
CCN1CCN(Cc2ccc(NC(=O)c3ccc(C)c(NC(=O)N4CCNC4=O)c3)cc2C(F)(F)F)CC1	.	.	.	/	.	/
Cc1ccc(NC(=O)CSc2nnnn2-c2ccc3c(c2)OCO3)cc1C	.	.	79	.	.	74
CCNC(=S)N(CCCN(C)C)Cc1cc2cc3c(cc2[nH]c1=O)OCCO3	/	.	/	/	/	/
COc1ccc(-n2cnnc2SCC(=O)Nc2cc(C(C)(C)C)nn2-c2ccccc2)cc1	.	.	85.1	.	.	81.0
CC(=O)Nc1cccc(/C(C)=N/Nc2nc3ccccc3s2)c1	.	.	77.8	.	.	.
O=C(C[n+]1cc(-c2ccccc2)n2c1CCC2)Nc1nc(-c2ccccc2)cs1	.	.	.	.	.	/
Cc1cc(Br)ccc1NC(=S)N1CCOCC1	.	.	.	/	.	/
O=C(CSc1nc(-c2ccc(F)cc2)nc2ccc(F)cc12)Nc1cccc(C(=O)O)c1	.	.	.	.	.	/
Cc1ccc(CC(=O)O/N=C(\N)Cc2ccc([N+](=O)[O-])cc2)cc1	.	.	.	.	.	/
Cn1c(N)c(C(=O)N/N=C/c2ccccc2)sc1=S	.	.	75	/	.	76
COc1cc(NC(=O)CCC(=O)OCCCC(F)(F)C(F)(F)F)nc(OC)n1	.	.	.	.	.	/
O=C(OCn1ncc(Cl)c(Cl)c1=O)c1ccc(F)cc1	/	/	78	.	.	53
Cc1nc2cc(NC(=O)Nc3ccc(Br)cc3)ccc2o1	.	.	80.3	.	.	.
CCc1nnc(NC(=O)CSc2nc3cc(OC)ccc3cc2C)s1	.	.	.	.	.	/
SMILES	Pf gamet viab	Hep lipid drop	L929 necroptosis	Arbovirus anti	TNF death inh	zVAD necrop conf
Cc1cnc(NC(=O)c2ccc(OCC3CCCO3)cc2)s1 (configuration not stated)	.	.	75	.	.	75
Cc1ccc(C)c(NC(=O)c2cc3ccccn3n2)c1	/	.	.	.	.	/
CC1CCc2nc(NC(=O)C3CC3)sc2C1 (configuration not stated)	.	.	78	.	.	.
Cc1ccc(S(=O)(=O)CC(CN2CCCCC2)N2CCCCC2)cc1 (configuration not stated)	.	.	81	.	.	.
O=C(CSc1nnnn1-c1ccc(O)cc1)Nc1ccc(N2CCOCC2)c(Cl)c1	/	.	76	.	.	75
Nc1c(-c2ccc3c(c2)OCCO3)oc2ccccc2c1=O	/	.	/	/	/	/
CCOC(=O)c1c(C)[nH]c(O)c1C=Nc1ccccc1	/	/	87	.	.	.
CCN(CC)c1ccc(CC(=O)NC(C)Cc2ccccc2)cc1 (configuration not stated)	/	/	.	.	.	/
CN1CCN(CCNC(=O)c2cc3c(=O)n(C)c4ccccc4c3n2C)CC1	/	/	78.0	.	.	.
Cc1ccc(-c2nnc(SCC(=O)N3CCCC3)o2)cc1	/	/	.	.	.	/
